Values belong to the compound of their own block, whether it stands above or below them. Active and inactive are the calls of the source. No cut-off for these calls is given here.
Columns and labels:
[1] = target: T1, Proteasome Macropain subunit MB1 (Homo sapiens, UniProt P28074); test: Inhibition of chymotrypsin-like activity of human 20S proteasome beta 5 subunit using Suc-LLVY-AMC as substrate after 60 mins by fluorescence assay
T1 sequence (P28074 whole entry): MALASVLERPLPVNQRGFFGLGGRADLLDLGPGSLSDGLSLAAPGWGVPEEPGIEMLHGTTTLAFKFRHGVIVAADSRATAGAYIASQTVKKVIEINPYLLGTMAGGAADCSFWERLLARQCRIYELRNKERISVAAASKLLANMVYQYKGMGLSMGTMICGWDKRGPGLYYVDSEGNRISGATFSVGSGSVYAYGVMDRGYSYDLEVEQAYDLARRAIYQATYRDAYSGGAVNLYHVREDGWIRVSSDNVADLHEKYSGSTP

[2] = target: T2, Proteasome Macropain subunit MB1 (Homo sapiens) (UniProt P28074); test: Inhibition of chymotrypsin-like activity of human constitutive 20S proteasome beta 5 subunit using […] at 0.3 uM incubated for 5 mins prior to […] measured after 1 hr by ELISA
T2 sequence (whole entry): T1 sequence (P28074 whole entry)

[3] = target: T3, Proteasome subunit beta type-8 (Homo sapiens) (UniProt P28062); test: Inhibition of chymotrypsin-like activity of human 20S immunoproteasome beta 5 subunit using […] at 0.3 uM incubated for 5 mins prior to […] measured after 1 hr by ELISA
T3 sequence (whole entry): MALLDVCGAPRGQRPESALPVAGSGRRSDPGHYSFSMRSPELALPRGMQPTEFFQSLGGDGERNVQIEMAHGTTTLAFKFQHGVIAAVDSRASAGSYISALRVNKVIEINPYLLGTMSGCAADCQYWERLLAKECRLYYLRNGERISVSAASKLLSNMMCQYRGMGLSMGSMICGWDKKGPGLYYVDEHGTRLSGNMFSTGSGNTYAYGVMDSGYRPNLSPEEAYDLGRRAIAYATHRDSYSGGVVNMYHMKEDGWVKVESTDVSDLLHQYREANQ

HCT-116 [4] = test: Induction of apoptosis in human HCT116 cells assessed as induction of PARP cleavage by Western blotting analysis; type: functional, cell-based
In short: (§1)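 Cell extracts were immunoblotted for p53, read as a cellular marker of proteasome blockade, and for cleaved PARP, read as an apoptosis marker.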

HCT-116 [5] = test: Cell cycle arrest in human HCT116 cells assessed as accumulation at G2/M phase after 24 hrs by propidium iodide staining-based flow cytometric analysis; type: functional
HCT-116 [6] = test: Inhibition of proteasome in human HCT116 cells assessed as accumulation of p53 by Western blotting analysis; type: cell-based; in short: as §1
HCT-116 [7] = test: Cytotoxicity against human HCT116 cells after 72 hrs by CCK-8 assay; type: functional, cell-based; details: HCT-116, 72 h
[8] = target: T2, Proteasome Macropain subunit MB1 (Homo sapiens); test: Irreversible inhibition of chymotrypsin-like activity of human 20S proteasome beta 5 subunit using Suc-LLVY-AMC as substrate incubated for 12 hrs prior to substrate addition followed by compound wash out measured after 1 hr by dialysis method
[9] = Half life in TEAA buffer at pH 7.4 by HPLC analysis; type: physicochemical
In short: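 Compound incubated in 0.1 M triethylammonium acetate (TEAA) buffer, pH 7.4, at 37 °C. The time course was recorded by HPLC, and the half-life (t1/2) was determined from that time course.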

[10] = target: T2, Proteasome Macropain subunit MB1 (Homo sapiens); test: Reversible inhibition of chymotrypsin-like activity of human 20S proteasome beta 5 subunit using Suc-LLVY-AMC as substrate incubated for 12 hrs prior to substrate addition followed by compound wash out measured after 1 hr by dialysis method
[11] = target: T2, Proteasome Macropain subunit MB1 (Homo sapiens); details: 2.5 uM
[12] = target: T3, Proteasome subunit beta type-8 (Homo sapiens); test: Inhibition of chymotrypsin-like activity of human 20S immunoproteasome beta 5 subunit using […] at 2.5 uM incubated for 5 mins prior to […] measured after 1 hr by ELISA

IC50 [1]: 29 nM
Structure (SMILES): CC[C@H](C)[C@@H]1C(=O)O[C@H]1C(=O)N[C@H]1C[C@H]1C[C@@H](CCc1ccc2ccccc2c1)NC(=O)[C@H](C)NC(=O)OCc1ccccc1

IC50 [1]: 38 nM
Structure (SMILES): CC[C@H](C[C@@H]1C[C@@H]1NC(=O)[C@@H]1OC(=O)[C@H]1[C@@H](C)CC)NC(=O)[C@H](C)NC(=O)OCc1ccccc1

IC50 [1]: 47 nM
Structure (SMILES): C=C[C@H](C[C@@H]1C[C@@H]1NC(=O)[C@@H]1OC(=O)[C@H]1[C@@H](C)CC)NC(=O)[C@H](CC(C)C)NC(=O)OCc1ccccc1

IC50 [1]: 33 nM
Structure (SMILES): CC[C@H](C)[C@@H]1C(=O)O[C@H]1C(=O)N[C@H]1C[C@H]1C[C@@H](CCc1ccccc1)NC(=O)c1ccc2ccccc2c1

IC50 [1]: 130 nM
Structure (SMILES): CC[C@H](C)[C@@H]1C(=O)O[C@H]1C(=O)N[C@H]1C[C@H]1C[C@@H](Cc1cccc2ccccc12)NC(=O)[C@H](C)NC(=O)OCc1ccccc1

IC50 [1]: 49 nM
Structure (SMILES): C=C[C@H](C[C@@H]1C[C@@H]1NC(=O)[C@@H]1OC(=O)[C@H]1[C@@H](C)CC)NC(=O)[C@H](C)NC(=O)OCc1ccccc1
Activity (HCT-116 [5]): Active
IC50 (HCT-116 [7]): 910 nM

IC50 [1]: 63 nM
Structure (SMILES): CC[C@H](C)[C@@H]1C(=O)O[C@H]1C(=O)N[C@H]1C[C@H]1C[C@@H](CCc1cccc2ccccc12)NC(=O)[C@H](C)NC(=O)OCc1ccccc1

IC50 [1]: 41 nM
Structure (SMILES): C=C[C@H](C[C@@H]1C[C@@H]1NC(=O)[C@@H]1OC(=O)[C@H]1[C@@H](C)CC)NC(=O)CNC(=O)OCc1ccccc1

IC50 [1]: 200 nM
Structure (SMILES): CC[C@H](C)[C@@H]1C(=O)O[C@H]1C(=O)N[C@H]1C[C@H]1C[C@@H](Cc1ccc2ccccc2c1)NC(=O)[C@H](C)NC(=O)OCc1ccccc1

IC50 [1]: 30 nM
Structure (SMILES): C=C[C@H](C[C@@H]1C[C@@H]1NC(=O)[C@@H]1OC(=O)[C@H]1[C@@H](C)CC)NC(=O)[C@H](Cc1ccccc1)NC(=O)OCc1ccccc1
Activity (HCT-116 [4]): Active
Activity (HCT-116 [5]): Active
p53 accumulation (active/inactive) (HCT-116 [6]): Active
IC50 (HCT-116 [7]): 4160 nM

IC50 [1]: 10 nM
Structure (SMILES): CC[C@H](C)[C@@H]1C(=O)O[C@H]1C(=O)N[C@H]1C[C@H]1C[C@@H](CCc1ccccc1)NC(=O)[C@H](C)NC(=O)c1ccc2ccccc2c1
Activity (HCT-116 [4]): Active
Activity (HCT-116 [5]): Active
p53 accumulation (active/inactive) (HCT-116 [6]): Active
IC50 (HCT-116 [7]): 790 nM

half-life [9]: 600 min
Structure (SMILES): CC[C@H](C)[C@@H]1C(=O)O[C@H]1C(=O)N[C@H]1C[C@H]1C[C@@H](CCc1ccccc1)NC(=O)[C@H](C)N

IC50 [1]: 57 nM
Structure (SMILES): C=C[C@H](C[C@@H]1C[C@@H]1NC(=O)[C@@H]1OC(=O)[C@H]1[C@@H](C)CC)NC(=O)[C@@H](C)NC(=O)OCc1ccccc1

IC50 [1]: 35 nM
Structure (SMILES): CC[C@H](C)[C@@H]1C(=O)O[C@H]1C(=O)N[C@H]1C[C@H]1C[C@@H](CCCc1ccccc1)NC(=O)[C@H](C)NC(=O)OCc1ccccc1

IC50 [1]: 14 nM
Structure (SMILES): CC[C@H](C)[C@@H]1C(=O)O[C@H]1C(=O)N[C@H]1C[C@H]1C[C@@H](Cc1ccccc1)NC(=O)[C@H](C)NC(=O)OCc1ccccc1

IC50 [1]: 28 nM
Structure (SMILES): C=C[C@H](C[C@@H]1C[C@@H]1NC(=O)[C@@H]1OC(=O)[C@H]1[C@@H](C)CC)NC(=O)[C@H](Cc1c[nH]c2ccccc12)NC(=O)OCc1ccccc1

IC50 [1]: 90 nM
Structure (SMILES): CC[C@H](C)[C@@H]1C(=O)O[C@H]1C(=O)N[C@H]1C[C@H]1C[C@H](NC(=O)[C@H](C)NC(=O)OCc1ccccc1)c1ccccc1

More lines, now with the values behind:

Structure (SMILES): C=C[C@H](C[C@@H]1C[C@@H]1NC(=O)[C@@H]1OC(=O)[C@H]1[C@@H](C)CC)NC(=O)C(C)C
IC50 [1]: 230 nM

Structure (SMILES): COc1ccc(C[C@H](NC(=O)[C@H](C)NC(=O)CN2CCOCC2)C(=O)N[C@@H](Cc2ccccc2)C(=O)[C@]2(C)CO2)cc1
inhibition [2]: Active
inhibition [3]: Active

Structure (SMILES): C=C[C@H](C[C@@H]1C[C@@H]1NC(=O)[C@@H]1OC(=O)[C@H]1[C@@H](C)CC)NC(=O)c1ccc2ccccc2c1
Activity (HCT-116 [4]): Active
IC50 [1]: 60 nM
Activity (HCT-116 [5]): Active
p53 accumulation (active/inactive) (HCT-116 [6]): Active
IC50 (HCT-116 [7]): 11200 nM

Structure (SMILES): C=C[C@H](C[C@@H]1C[C@@H]1NC(=O)[C@@H]1OC(=O)[C@H]1[C@@H](C)CC)NC(=O)C(C)(C)C
IC50 [1]: 210 nM

Structure (SMILES): C=C[C@H](C[C@@H]1C[C@@H]1NC(=O)[C@@H]1OC(=O)[C@H]1[C@@H](C)CC)NC(=O)c1ccccc1
IC50 [1]: 130 nM

Structure (SMILES): CC[C@H](C)[C@@H]1C(=O)O[C@H]1C(=O)N[C@H]1C[C@H]1C[C@H](NC(=O)[C@H](C)N)C(=O)O [BELACTOSIN A]
inhibition [2]: Active
IC50 [1]: 1440 nM
inhibition [3]: Active

Structure (SMILES): C=C[C@H](C[C@@H]1C[C@@H]1NC(=O)[C@@H]1OC(=O)[C@H]1[C@@H](C)CC)NC(=O)[C@H](C)NC(=O)OC(C)(C)C
IC50 [1]: 77 nM

Structure (SMILES): CC(C)C[C@H](NC(=O)[C@H](CCc1ccccc1)NC(=O)CN1CCOCC1)C(=O)N[C@@H](Cc1ccccc1)C(=O)N[C@@H](CC(C)C)C(=O)[C@@]1(C)CO1
inhibition [8]: Active

Structure (SMILES): C=C[C@H](C[C@@H]1C[C@@H]1NC(=O)[C@@H]1OC(=O)[C@H]1[C@@H](C)CC)NC(=O)[C@H](C)NC(=O)c1ccccc1
IC50 [1]: 79 nM

Structure (SMILES): C=C[C@H](C[C@@H]1C[C@@H]1NC(=O)[C@@H]1OC(=O)[C@H]1[C@@H](C)CC)NC(=O)[C@H](C)N
IC50 [1]: 300 nM

Structure (SMILES): C=C[C@H](C[C@@H]1C[C@@H]1NC(=O)[C@@H]1OC(=O)[C@H]1[C@@H](C)CC)NC(=O)[C@H](C)NC(=O)c1ccc2ccccc2c1
Activity (HCT-116 [4]): Active
IC50 [1]: 25 nM
Activity (HCT-116 [5]): Active
p53 accumulation (active/inactive) (HCT-116 [6]): Active
IC50 (HCT-116 [7]): 2610 nM

Structure (SMILES): C[C@@]12OC(=O)[C@]1([C@@H](O)[C@@H]1C=CCCC1)NC(=O)[C@@H]2CCCl [MARIZOMIB]
half-life [9]: 56 min

Structure (SMILES): CC[C@H](C)[C@@H]1C(=O)O[C@H]1C(=O)N[C@H]1C[C@H]1C[C@@H](CCc1ccccc1)NC(=O)[C@H](C)NC(=O)OCc1ccccc1
Activity (HCT-116 [4]): Active
inhibition [2]: Active
IC50 [1]: 5.7 nM
Activity (HCT-116 [5]): Active
p53 accumulation (active/inactive) (HCT-116 [6]): Active
IC50 (HCT-116 [7]): 1820 nM
inhibition [10]: Active
inhibition [3]: Active

Structure (SMILES): CC(=O)N[C@@H](CSC(=O)[C@]1([C@@H](O)C(C)C)NC(=O)[C@H](C)[C@@H]1O)C(=O)O
inhibition [11]: Active
inhibition [12]: Active

Structure (SMILES): CC(C)[C@H](O)[C@@]12NC(=O)[C@H](C)[C@@H]1OC2=O [OMURALIDE]
half-life [9]: 13 min

Structure (SMILES): C=C[C@H](C[C@@H]1C[C@@H]1NC(=O)[C@@H]1OC(=O)[C@H]1[C@@H](C)CC)NC(=O)[C@H](C)NC(C)=O
IC50 [1]: 230 nM

Structure (SMILES): CC(C)C[C@H](NC(=O)[C@H](Cc1ccccc1)NC(=O)c1cnccn1)B(O)O [BORTEZOMIB]
Activity (HCT-116 [4]): Active
Activity (HCT-116 [5]): Active
p53 accumulation (active/inactive) (HCT-116 [6]): Active
IC50 (HCT-116 [7]): 10 nM
inhibition [10]: Active
